Paper PMC4059272 (Journal of Medicinal Chemistry, 2014)

Tests used:
pS2 gene = experiment: RT-PCR of estrogen-responsive gene pS2 in MCF-7:WS8 cells; type: cell-based, human; settings: MCF-7:WS8, 48 h; E2 at 10^–10 M, other compounds at 10^–6 M
Summary of the method: (§1)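 MCF-7:WS8 cells kept in phenol-red RPMI 1640 with 10% FBS, glutamine, nonessential amino acids and 6 ng/mL insulin at 37 °C, 5% CO2. Cells were estrogen-starved 3 days, seeded at 300 000 cells/well the day before, and treated 48 h. RNA was taken in Trizol and run as SYBR green real-time PCR with 36B4 as reference.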

GREB1 gene = experiment: RT-PCR of estrogen-responsive gene GREB1 in MCF-7:WS8 cells; type: cell-based, human; settings: MCF-7:WS8, 48 h; E2 at 10^–10 M, other compounds at 10^–6 M
Summary of the method: as §1

PgR gene = experiment: RT-PCR of estrogen-responsive gene PgR in MCF-7:WS8 cells; type: cell-based, human; settings: MCF-7:WS8, 48 h; E2 at 10^–10 M, other compounds at 10^–6 M
Summary of the method: as §1

MCF-7:WS8 cells [1] = experiment: DNA quantification growth assay, compounds alone; type: cell-based, human; settings: for estrogenic properties on cell growth: MCF-7:WS8, compounds alone, concentration range 10^–12–10^–6 M
MCF-7:WS8 cells [2] = experiment: DNA based growth assay, combination treatments with 10^–10 M E2; type: cell-based, human; settings: for inhibition of 10^–10 M E2-induced growth: MCF-7:WS8, at 10^–6 M
prolactin gene (Prl) = experiment: RT-PCR of prolactin; type: cell-based, rat; settings: GH3 cells, top concentration of 10^–6 M, with 1 nM E2
ERα = target: T1, ERα (Homo sapiens, UniProt P03372); experiment: Immunoblotting of ERα protein levels in MCF-7:WS8 cells; type: cell-based; settings: for regulation of ERα protein levels: MCF-7:WS8, 24 h treatment
T1 sequence (P03372 1-595): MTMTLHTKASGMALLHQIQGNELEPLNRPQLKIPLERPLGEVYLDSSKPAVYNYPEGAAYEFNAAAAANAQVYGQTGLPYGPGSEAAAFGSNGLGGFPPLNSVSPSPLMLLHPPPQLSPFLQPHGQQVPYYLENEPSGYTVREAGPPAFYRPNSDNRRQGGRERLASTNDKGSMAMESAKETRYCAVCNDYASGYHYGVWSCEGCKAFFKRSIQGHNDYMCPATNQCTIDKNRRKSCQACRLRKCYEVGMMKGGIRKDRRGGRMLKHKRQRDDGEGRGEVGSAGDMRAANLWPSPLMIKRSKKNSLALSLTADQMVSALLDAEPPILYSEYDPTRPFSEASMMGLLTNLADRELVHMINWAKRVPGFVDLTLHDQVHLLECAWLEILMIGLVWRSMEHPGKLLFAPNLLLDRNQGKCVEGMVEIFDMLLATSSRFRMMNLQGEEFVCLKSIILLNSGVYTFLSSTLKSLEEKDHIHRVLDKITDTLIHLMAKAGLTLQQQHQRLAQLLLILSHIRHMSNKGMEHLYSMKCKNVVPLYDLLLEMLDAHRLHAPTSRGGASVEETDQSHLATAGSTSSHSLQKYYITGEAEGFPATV

Row | reduction (down-regulation) of ERα level by densitometry (ERα; MCF-7:WS8, 24 h, E2 at 1 nM) | regulation of ERα protein levels (ERα) | Compound | effect on pS2 mRNA expression (pS2 gene) | effect on GREB1 mRNA expression (GREB1 gene) | effect on PgR mRNA expression (PgR gene) | estrogenic properties on cell growth (MCF-7:WS8 cells [1]) | inhibition of 10^–10 M E2-induced growth (MCF-7:WS8 cells [2]) | inhibition of 1 nM E2-induced Prl gene up-regulation (prolactin gene (Prl)) | partial agonist growth level, % max of E2 curve (MCF-7:WS8 cells [1]; MCF-7:WS8, over the range 10^–12–10^–9 M) [%] | inhibition of E2-stimulated cell growth at top concentration (MCF-7:WS8 cells [2]; MCF-7:WS8, 10^–6 M compound with 10^–10 M E2)
1 |  |  | C[C@]12CC[C@@H]3c4ccc(O)cc4CC[C@H]3[C@@H]1CC[C@@H]2O [E2, 17β-estradiol] | induced expression | induced expression | induced expression |  |  |  |  | 
2 |  |  | CCC(=C(c1ccc(O)cc1)c1ccc(OCCN(C)C)cc1)c1ccccc1 [4OHT, 4-hydroxytamoxifen] | no significant effect | no significant effect |  | no estrogenic properties | completely | completely inhibit |  | 
3 | more than 90% |  | C[C@]12CC[C@@H]3c4ccc(O)cc4C[C@@H](CCCCCCCCC[S+]([O-])CCCC(F)(F)C(F)(F)F)[C@H]3[C@@H]1CC[C@@H]2O (stereo partly drawn) [Fulvestrant] |  |  |  |  |  |  |  | 
4 |  | up-regulated the protein levels | CCC(=C(c1ccc(O)cc1)c1ccc(O)cc1)c1ccccc1 [BPTPE] | partial estrogenic effect | partial estrogenic effect | partial estrogenic effect |  |  |  | 50 | 
5 |  | up-regulated the protein levels | CCC(=C(c1ccc(O)cc1)c1ccc(O)cc1)c1ccc(O)cc1 [3OHTPE] | partial estrogenic effect | partial estrogenic effect | partial estrogenic effect |  |  |  |  | 
6 |  |  | CN(C)CCOc1ccc2c(c1)CCCC(c1ccccc1)=C2c1ccc(O)cc1 [EFR4OHT] | induce expression | induce expression | induce expression |  |  |  |  | 
7 |  |  | CCOc1ccc2c(c1)CCCC(c1ccccc1)=C2c1ccc(OCCN(C)C)cc1 [ZFR4OHT] | no significant effect | no significant effect |  | no estrogenic properties |  | completely inhibit |  | 
8 |  | up-regulation | CC/C(=C(\c1ccc(O)cc1)c1ccc(OCCNC)cc1)c1ccccc1 [Endoxifen, 4-hydroxy-N-desmethyltamoxifen] |  |  |  | no estrogenic properties | completely |  |  | 
9 |  |  | CNCCOc1ccc(C2=C(c3ccccc3)CCCc3cc(O)ccc32)cc1 [ZFREndox, 9-(4-(2-(Methylamino)ethoxy)phenyl)-8-phenyl-6,7-dihydro-5H-benzocyclohepten-3-ol] | no significant effect | no significant effect |  | no estrogenic properties |  | completely inhibit |  | 
10 |  |  | CNCCOc1ccc2c(c1)CCCC(c1ccccc1)=C2c1ccc(O)cc1 [EFREndox, 4-(3-(2-(Methylamino)ethoxy)-8-phenyl-6,7-dihydro-5H-benzocyclohepten-9-yl)phenol] | induce expression | induce expression | induce expression |  |  |  |  | about 10%
